For two compounds, inhibition, Activity and AUC(0-inf) results are on record in ChEMBL document CHEMBL4406821, “Novel dual inhibitors targeting CDK4 and VEGFR2 synergistically suppressed cancer progression and angiogenesis” (Eur J Med Chem, 2019).

Molecules are shown by their SMILES. Calls of active or inactive are those of the source. The rule behind the calls is not given here.

In data set [1] the target is Casein kinase II subunit alpha' (Homo sapiens) (UniProt P19784). The data set can be described thus: Inhibition of recombinant human full length CK2alpha2 at 1 uM using RRRDDDSDDD as substrate incubated for 40 mins in presence of [gamma-33P]-ATP by scintillation counting method relative to control.
Data set [2] has as its target Eukaryotic elongation factor 2 kinase (Homo sapiens) (UniProt O00418). Nature of the data set: Inhibition of recombinant human eEF-2K (2 to end residues) at 1 uM using RKKFGESEKTKTKEFL as substrate incubated for 40 mins in presence of [gamma-33P]-ATP by scintillation counting method relative to control. The essentials:
(§1)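 Tested at a single 1 uM in an outsourced commercial kinase-profiling panel, read as percent inhibition. Each value is the mean of two independent experiments.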

The target in data set [3] is cGMP-dependent protein kinase 1 (Homo sapiens) (UniProt Q13976). Nature of the data set: Inhibition of recombinant human full length PKG1beta at 1 uM using RRRLSFAEPG as substrate incubated for 40 mins in presence of [gamma-33P]-ATP by scintillation counting method relative to control.
For data set [4], the target named is Ephrin type-A receptor 4 (Homo sapiens) (UniProt P54764). Nature of the data set: Inhibition of recombinant human EPhA4 (601 to 892 residues) at 1 uM using poly(Glu, Tyr) 4:1 as substrate incubated for 40 mins in presence of [gamma-33P]-ATP by scintillation counting method relative to control.
Data set [5] in a line: Toxicity in NOD/SCID BALB/c mouse xenografted with human SiHa cells assessed as toxic effects in heart at 40 mg/kg, po administered for 48 hrs by hematoxylin and eosin staining method. The class given is organism-based. The conditions noted are these: in vivo. Background: A xenograft is tissue or cells of one species grown in another, often human tumour cells in immunodeficient mice.

The subject of data set [6] is MDA-MB-231. Nature of the data set: Inhibition of colony formation in human MDA-MB-231 cells at 20 to 40 nM incubated for 5 days by crystal violet staining based light microscopy. The class given is functional, cell-based. The essentials:
(§2)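 4 × 10^3 cells per well were cultured with graded concentrations for 5 days. Cells were then fixed with 20% methanol, stained with 0.5% crystal violet and photographed by light microscopy.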

The species named for data set [7] is Homo sapiens. The data set can be described thus: Inhibition of recombinant human full length PI3K p110alpha/p65alpha (1 to 571 residues) at 1 uM using phosphatidylinositol 4,5-bisphosphate as substrate incubated for 40 mins in presence of [gamma-33P]-ATP by scintillation counting method relative to control.
Data set [8] deals with SNF-related serine/threonine-protein kinase (Homo sapiens) (UniProt Q9NRH2). Nature of the data set: Inhibition of recombinant human SNRK (1 to 505 residues) at 1 uM using KKLRRTLSFAEPG as substrate incubated for 40 mins in presence of [gamma-33P]-ATP by scintillation counting method relative to control. The procedure, abridged:
as §1

The target of data set [9] is Serine/threonine-protein kinase TAO3 (Homo sapiens) (UniProt Q9H2K8). The data set can be described thus: Inhibition of recombinant human TAO3 (1 to 411 residues) at 1 uM using myelin basic protein as substrate incubated for 40 mins in presence of [gamma-33P]-ATP by scintillation counting method relative to control.
The target of data set [10] is Wee1-like protein kinase 2 (Homo sapiens) (UniProt P0C1S8). Nature of the data set: Inhibition of recombinant human full length WEE1B at 1 uM using LSNLYHQGKFLQTFCGSPLYRRR as substrate incubated for 40 mins in presence of [gamma-33P]-ATP by scintillation counting method relative to control. The essentials: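 Single-point inhibition at 1 uM measured in a commercial kinase profiling panel (KinaseProfiler); each value is the mean of two independent experiments.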

In data set [11] the test system is T47D. The data set can be described thus: Induction of apoptosis in human T47D cells assessed as increase in early apoptotic cells at 20 to 40 nM incubated for 48 hrs by annexin V FITC and propidium iodide staining based flow cytometry. The class given is functional, cell-based. The essentials:
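Annexin V-FITC/PI double staining with flow-cytometric readout. MDA-MB-231, T-47D, SiHa and HeLa cells were treated with graded concentrations for 48 h. MDA-MB-231 and T-47D were grown in DMEM and SiHa in 1640 medium, each with 10% FBS and 1% penicillin/streptomycin at 37°C under 5% CO2. Early- and late-stage apoptotic fractions were scored.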

Data set [12] can be described thus: AUC (0 to infinity) in Sprague-Dawley rat at 10 mg/kg, po by HPLC-MS analysis. It is filed as ADME, organism-based. The arrangement: dose 10 mg/kg, time infinity, route oral. The following applies: in vivo. The essentials:
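Rats fitted with jugular vein catheters for serial blood sampling. Compound dissolved in saline with 5% (v/v) DMSO and given as a single 10 mg/kg dose iv or po after an overnight fast, n = 5 per group. Plasma isolated at once and measured by HPLC with tandem MS detection. Parameters derived by noncompartmental fitting.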

The target of data set [13] is Serine/threonine-protein kinase 32B (Homo sapiens) (UniProt Q9NY57). The data set can be described thus: Inhibition of recombinant human full length STK32B at 1 uM using casein as substrate incubated for 40 mins in presence of [gamma-33P]-ATP by scintillation counting method relative to control.
The target of data set [14] is Proto-oncogene tyrosine-protein kinase ROS (Homo sapiens) (UniProt P08922). Nature of the data set: Inhibition of recombinant human ROS (1883 to end residues) at 1 uM using KKKSPGEYVNIEFG as substrate incubated for 40 mins in presence of [gamma-33P]-ATP by scintillation counting method relative to control.
Data set [15] is described as follows: Toxicity in NOD/SCID BALB/c mouse xenografted with human SiHa cells assessed as effect on blood parameter by measuring WBC content at 40 mg/kg, po administered once two days for 4 times by hematology analyzer. The class given is organism-based. The conditions noted are these: in vivo.
In data set [16] the test system is T47D. Nature of the data set: Induction of cell cycle arrest in human T47D cells assessed as accumulation in G2/M phase at 20 to 40 nM incubated for 36 hrs by propidium iodide staining based flow cytometry. The class given is functional. The essentials: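 Cells were treated with graded concentrations for 36 h, then fixed overnight in 70% ice-cold ethanol at 4°C and resuspended in PBS. Staining used 50 µg/ml PI plus 5 µg/ml RNase at 37°C for 30 min. DNA content was analysed by FACS to give G0/G1, S and G2/M fractions.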

Data set [17] deals with CDK4/Cyclin D3 (Homo sapiens) (UniProt P11802+P30281). The data set can be described thus: Inhibition of recombinant full length human CDK4/Cyclin D3 using Rb-fragmen as substrate at 1 uM incubated for 40 mins by [gamma-33P]-ATP based radiometric assay relative to control. It is filed as protein-complex assay. The procedure, abridged: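 Kinase panel profiling at 1 μM performed by Eurofins KinaseProfiler; percent inhibition reported as mean of two independent experiments.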

The target of data set [18] is Tau-tubulin kinase 1 (Homo sapiens) (UniProt Q5TCY1). The data set can be described thus: Inhibition of recombinant human TTBK1 (1 to 479 residues) at 1 uM using casein as substrate incubated for 40 mins in presence of [gamma-33P]-ATP by scintillation counting method relative to control. The essentials: as §1
Data set [19] addresses Protein kinase C theta type (Homo sapiens) (UniProt Q04759). The data set can be described thus: Inhibition of recombinant human full length PKCtheta at 1 uM using histone H1 as substrate incubated for 40 mins in presence of [gamma-33P]-ATP by scintillation counting method relative to control.
Data set [20] concerns SiHa. The data set can be described thus: Inhibition of colony formation in human SiHa cells at 80 nM incubated for 5 days by crystal violet staining based light microscopy. The class given is functional, cell-based. The essentials: as §2
The subject of data set [21] is MDA-MB-231. The data set can be described thus: Induction of apoptosis in human MDA-MB-231 cells assessed as decrease in Bcl2 expression at 40 nM incubated for 48 hrs by Western blot analysis. It is filed as functional, cell-based. The procedure, abridged: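 Cells were treated for 48 h, washed three times with PBS, and lysed in RIPA buffer. Immunoblots used anti-Rb, anti-phospho-Rb, anti-Ki67 and anti-Bcl-2 (each 1:1000), with β-actin as loading control.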

cGMP-dependent protein kinase 1 (Homo sapiens), sequence (Q13976 whole entry, the tested form may be a part): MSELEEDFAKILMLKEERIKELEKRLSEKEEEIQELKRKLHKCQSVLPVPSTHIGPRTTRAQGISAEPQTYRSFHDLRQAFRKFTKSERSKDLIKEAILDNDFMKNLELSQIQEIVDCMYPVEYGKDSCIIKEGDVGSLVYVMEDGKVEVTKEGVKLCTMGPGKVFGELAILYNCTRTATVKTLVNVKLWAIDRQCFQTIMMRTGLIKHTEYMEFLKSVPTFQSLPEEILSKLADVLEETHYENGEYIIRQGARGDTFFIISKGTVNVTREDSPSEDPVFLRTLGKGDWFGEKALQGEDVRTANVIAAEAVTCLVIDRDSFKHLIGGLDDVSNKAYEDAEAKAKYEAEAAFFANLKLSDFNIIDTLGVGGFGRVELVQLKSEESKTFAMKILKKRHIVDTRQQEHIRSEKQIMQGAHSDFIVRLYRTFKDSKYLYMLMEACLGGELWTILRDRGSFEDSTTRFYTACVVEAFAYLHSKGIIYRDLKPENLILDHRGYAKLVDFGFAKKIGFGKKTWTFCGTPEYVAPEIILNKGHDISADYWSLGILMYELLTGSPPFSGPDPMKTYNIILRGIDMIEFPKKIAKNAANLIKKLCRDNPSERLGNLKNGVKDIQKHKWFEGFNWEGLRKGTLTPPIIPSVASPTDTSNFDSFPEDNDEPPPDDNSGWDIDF
Serine/threonine-protein kinase 32B (Homo sapiens), sequence (Q9NY57 whole entry): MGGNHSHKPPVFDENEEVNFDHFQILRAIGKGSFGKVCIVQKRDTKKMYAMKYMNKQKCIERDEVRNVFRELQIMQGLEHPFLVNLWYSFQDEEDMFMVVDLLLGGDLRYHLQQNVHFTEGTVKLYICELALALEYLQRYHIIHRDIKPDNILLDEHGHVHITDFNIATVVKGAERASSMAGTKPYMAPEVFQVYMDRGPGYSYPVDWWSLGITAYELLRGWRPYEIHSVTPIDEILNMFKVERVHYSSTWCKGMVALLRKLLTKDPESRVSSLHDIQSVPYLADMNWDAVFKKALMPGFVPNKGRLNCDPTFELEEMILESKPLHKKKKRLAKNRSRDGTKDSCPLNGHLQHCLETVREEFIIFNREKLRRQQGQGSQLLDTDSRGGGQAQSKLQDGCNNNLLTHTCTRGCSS
Proto-oncogene tyrosine-protein kinase ROS (Homo sapiens), sequence (P08922 whole entry): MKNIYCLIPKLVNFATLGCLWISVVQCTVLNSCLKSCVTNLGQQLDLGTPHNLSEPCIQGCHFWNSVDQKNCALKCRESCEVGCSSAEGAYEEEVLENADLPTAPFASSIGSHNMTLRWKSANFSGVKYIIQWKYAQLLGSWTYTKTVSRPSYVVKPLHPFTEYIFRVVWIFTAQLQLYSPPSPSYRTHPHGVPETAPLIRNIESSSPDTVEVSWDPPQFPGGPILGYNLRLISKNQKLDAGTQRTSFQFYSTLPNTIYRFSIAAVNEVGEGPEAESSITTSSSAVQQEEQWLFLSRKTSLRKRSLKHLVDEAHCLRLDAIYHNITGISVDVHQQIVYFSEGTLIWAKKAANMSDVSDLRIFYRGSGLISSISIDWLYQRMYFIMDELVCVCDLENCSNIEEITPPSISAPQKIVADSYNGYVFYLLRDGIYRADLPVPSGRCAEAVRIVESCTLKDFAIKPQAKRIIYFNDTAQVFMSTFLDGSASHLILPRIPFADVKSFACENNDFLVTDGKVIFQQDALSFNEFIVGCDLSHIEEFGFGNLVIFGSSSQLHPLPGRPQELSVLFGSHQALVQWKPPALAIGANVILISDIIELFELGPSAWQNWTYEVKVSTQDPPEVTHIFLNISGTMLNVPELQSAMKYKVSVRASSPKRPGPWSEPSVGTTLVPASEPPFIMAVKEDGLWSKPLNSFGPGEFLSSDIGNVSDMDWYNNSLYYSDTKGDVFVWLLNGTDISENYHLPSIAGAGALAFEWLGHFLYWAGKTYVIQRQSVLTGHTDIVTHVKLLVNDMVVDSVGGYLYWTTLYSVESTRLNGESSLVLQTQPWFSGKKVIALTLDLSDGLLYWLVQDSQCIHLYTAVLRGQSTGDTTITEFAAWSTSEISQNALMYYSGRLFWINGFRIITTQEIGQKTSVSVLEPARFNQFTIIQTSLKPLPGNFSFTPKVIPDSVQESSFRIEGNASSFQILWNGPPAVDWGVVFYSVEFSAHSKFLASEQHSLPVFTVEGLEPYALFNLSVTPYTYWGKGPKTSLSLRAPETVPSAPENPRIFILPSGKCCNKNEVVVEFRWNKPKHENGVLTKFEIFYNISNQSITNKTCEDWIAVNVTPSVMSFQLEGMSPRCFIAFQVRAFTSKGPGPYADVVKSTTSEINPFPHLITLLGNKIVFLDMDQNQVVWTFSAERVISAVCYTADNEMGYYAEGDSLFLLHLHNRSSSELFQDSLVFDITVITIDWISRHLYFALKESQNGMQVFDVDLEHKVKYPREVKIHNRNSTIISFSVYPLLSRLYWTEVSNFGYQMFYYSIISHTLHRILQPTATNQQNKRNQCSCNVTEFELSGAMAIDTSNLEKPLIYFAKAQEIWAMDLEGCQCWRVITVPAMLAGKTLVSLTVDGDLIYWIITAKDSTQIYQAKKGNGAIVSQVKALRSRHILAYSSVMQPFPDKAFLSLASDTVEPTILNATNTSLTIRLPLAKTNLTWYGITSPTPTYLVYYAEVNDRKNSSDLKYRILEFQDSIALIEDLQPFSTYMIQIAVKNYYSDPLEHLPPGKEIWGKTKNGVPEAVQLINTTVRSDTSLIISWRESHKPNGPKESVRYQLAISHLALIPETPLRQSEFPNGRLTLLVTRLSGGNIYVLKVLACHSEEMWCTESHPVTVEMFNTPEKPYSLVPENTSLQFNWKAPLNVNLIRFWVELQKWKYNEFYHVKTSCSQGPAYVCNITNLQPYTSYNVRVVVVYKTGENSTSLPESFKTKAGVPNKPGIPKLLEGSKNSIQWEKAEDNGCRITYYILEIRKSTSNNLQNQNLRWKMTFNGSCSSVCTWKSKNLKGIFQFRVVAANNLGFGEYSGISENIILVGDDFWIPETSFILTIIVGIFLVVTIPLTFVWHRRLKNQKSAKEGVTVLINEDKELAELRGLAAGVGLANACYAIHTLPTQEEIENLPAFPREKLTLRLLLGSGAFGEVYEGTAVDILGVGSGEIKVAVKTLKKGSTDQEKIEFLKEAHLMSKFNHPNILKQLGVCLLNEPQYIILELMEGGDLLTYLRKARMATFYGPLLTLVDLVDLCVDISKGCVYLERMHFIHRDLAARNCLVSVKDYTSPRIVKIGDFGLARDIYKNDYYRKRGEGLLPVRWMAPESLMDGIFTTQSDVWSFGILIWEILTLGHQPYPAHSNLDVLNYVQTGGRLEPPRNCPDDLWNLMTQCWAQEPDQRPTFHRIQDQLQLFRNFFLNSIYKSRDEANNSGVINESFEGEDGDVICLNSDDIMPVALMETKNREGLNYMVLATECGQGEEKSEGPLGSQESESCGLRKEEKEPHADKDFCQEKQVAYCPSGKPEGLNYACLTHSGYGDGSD
Serine/threonine-protein kinase TAO3 (Homo sapiens), sequence (Q9H2K8 whole entry, the tested form may be a part): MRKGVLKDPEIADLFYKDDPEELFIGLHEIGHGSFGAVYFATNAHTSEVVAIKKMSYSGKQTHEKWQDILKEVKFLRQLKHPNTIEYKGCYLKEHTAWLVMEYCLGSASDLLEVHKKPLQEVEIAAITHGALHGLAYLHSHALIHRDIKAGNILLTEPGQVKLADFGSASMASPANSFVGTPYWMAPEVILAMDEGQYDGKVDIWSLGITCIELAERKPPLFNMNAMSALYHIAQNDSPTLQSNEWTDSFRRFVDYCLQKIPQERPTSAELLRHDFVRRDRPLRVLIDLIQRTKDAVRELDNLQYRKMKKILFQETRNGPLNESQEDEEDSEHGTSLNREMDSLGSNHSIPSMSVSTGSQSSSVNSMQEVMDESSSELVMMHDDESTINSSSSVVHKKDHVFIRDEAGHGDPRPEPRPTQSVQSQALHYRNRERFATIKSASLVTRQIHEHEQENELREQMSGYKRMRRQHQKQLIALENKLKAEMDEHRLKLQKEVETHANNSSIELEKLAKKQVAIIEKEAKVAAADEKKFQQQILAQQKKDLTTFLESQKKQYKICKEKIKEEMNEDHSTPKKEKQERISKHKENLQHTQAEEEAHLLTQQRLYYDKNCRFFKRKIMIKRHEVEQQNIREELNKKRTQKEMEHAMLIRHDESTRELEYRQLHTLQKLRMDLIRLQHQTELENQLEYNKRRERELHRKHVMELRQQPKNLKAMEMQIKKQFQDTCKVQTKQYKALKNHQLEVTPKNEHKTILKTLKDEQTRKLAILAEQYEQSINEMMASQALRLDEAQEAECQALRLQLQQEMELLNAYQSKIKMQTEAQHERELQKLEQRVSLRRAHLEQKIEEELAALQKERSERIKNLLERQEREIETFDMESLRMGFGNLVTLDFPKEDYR
Protein kinase C theta type (Homo sapiens), sequence (Q04759 whole entry, looked up): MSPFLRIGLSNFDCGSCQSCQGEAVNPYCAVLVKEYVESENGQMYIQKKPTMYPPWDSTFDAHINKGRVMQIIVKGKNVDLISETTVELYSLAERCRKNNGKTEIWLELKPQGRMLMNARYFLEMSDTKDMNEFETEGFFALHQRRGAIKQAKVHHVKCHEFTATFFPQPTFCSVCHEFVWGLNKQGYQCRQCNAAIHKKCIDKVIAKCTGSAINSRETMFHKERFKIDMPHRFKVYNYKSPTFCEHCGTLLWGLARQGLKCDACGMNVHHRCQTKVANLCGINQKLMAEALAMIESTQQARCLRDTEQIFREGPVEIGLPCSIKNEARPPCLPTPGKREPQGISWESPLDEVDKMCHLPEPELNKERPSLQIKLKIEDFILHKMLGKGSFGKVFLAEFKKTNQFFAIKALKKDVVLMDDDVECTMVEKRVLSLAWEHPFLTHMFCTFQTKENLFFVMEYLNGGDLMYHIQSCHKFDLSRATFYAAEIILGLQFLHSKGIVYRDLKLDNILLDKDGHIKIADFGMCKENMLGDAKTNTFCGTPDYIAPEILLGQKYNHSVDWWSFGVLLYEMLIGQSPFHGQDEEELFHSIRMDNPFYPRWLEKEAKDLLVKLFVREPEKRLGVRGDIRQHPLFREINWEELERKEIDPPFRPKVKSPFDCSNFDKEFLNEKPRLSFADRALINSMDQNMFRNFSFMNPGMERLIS

As for `Cc1ccc(NC(=O)C2(C(=O)Nc3ccc(Nc4ncc(F)c(-c5cc(F)c6nc(C)n(C(C)C)c6c5)n4)cc3)CC2)cc1`, the inhibition in data set [1] is 72%; in [2] it was 0%; in data set [3] it was 45%; in [4], 28%; in data set [7] it was 6%; in data set [8], 0%. The inhibition in data set [9] worked out at 2%; in [10], 0%; in [13] it was 2%; in [14], 58%; in data set [17], 97%; in data set [18], 0%. For the same compound, in data set [19], the inhibition was found to be 40%. Moreover, the Activity result in data set [5] and in [15] was “Non-Toxic” in each case. Further, the inhibition result in [6] is “Active”. Besides, the result in [11] and in data set [16] was Active. Besides, the area under the curve AUC(0-inf) in [12] was 6000 ng·h/mL.
As for `COc1cc2nccc(Oc3ccc(NC(=O)C4(C(=O)Nc5ccc(F)cc5)CC4)cc3)c2cc1OC` [CABOZANTINIB], the inhibition entry in data set [20] was “Active”. Moreover, the result in data set [21] was Active.

As usually defined, the inhibition is the relative decrease from the control value, in per cent. What is called AUC(0-inf) is total exposure, with the tail of the curve extrapolated.
